In ChEMBL document CHEMBL4342470, “Detection of Active Granzyme A in NK92 Cells with Fluorescent Activity-Based Probe” (J Med Chem, 2020):
Blank lines part the entries; values can stand above or below the molecule they belong to. Active and inactive are the calls of the source. The calls are words filed in the database; no cut-off is given here. Non-standard residues stand in square brackets, D forms with d. Residues, ends and D or L forms follow the SMILES beside them. *: point of attachment. ACC = NC(=O)Cc1cc(=O)oc2cc(N*)ccc12; Met(O) = CS(=O)CC[C@H](N)C(=O)O; X1 = Clc1cccc(Cl)c1C*

What was measured:
[1] = biological target: T1, Granzyme A (Homo sapiens) (UniProt P12544); assay: Inhibition of Granzyme A (unknown origin) expressed in Pichia pastoris assessed as second- order inhibition rate constant (Kobs/I ratio) pre-incubated with SK15 substrate for 15 mins before enzyme addition by spectrofluorometry
T1 sequence (whole entry): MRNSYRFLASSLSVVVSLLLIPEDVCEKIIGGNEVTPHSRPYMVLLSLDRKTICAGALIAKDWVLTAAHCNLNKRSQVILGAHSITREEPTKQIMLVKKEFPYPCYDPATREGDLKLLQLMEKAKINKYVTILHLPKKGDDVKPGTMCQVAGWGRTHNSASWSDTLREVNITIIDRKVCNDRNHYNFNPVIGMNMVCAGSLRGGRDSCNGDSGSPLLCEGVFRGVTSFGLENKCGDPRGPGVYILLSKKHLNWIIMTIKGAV
Outline: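 Recombinant GrA at 350 nM, pre-warmed at 37 °C, added to SK15 substrate that had been preincubated 15 min at 37 °C with varied inhibitor or probe (inhibitor range 714–333 nM, SK15 10 μM). Tris/NaCl/CaCl2/Tween-20 buffer, pH 7.5. AMC-type fluorescence at 355/460 nm under pseudo-first-order conditions to give kobs/I. Mean of at least three experiments with standard deviation.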

[2] = biological target: T2, Myeloblastin (Homo sapiens) (UniProt P24158); assay: Inhibition of PR3 (unknown origin) expressed in Pichia pastoris using Ac-Glu(O-Bzl)-Lys(Ac)-Hyp(Bzl)-Nva-ACC substrate by spectrofluorometry relative to control
T2 sequence (whole entry): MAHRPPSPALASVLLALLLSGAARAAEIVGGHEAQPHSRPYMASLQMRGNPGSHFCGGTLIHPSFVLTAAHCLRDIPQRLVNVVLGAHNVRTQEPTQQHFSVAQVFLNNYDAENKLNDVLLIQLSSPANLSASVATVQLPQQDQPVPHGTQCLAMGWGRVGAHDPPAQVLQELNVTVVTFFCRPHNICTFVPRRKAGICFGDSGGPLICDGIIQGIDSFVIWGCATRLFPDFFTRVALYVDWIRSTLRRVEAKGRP
Outline: (§1)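 Each enzyme preincubated 30 min at 37 °C with 10 μM compound, then its matched ACC substrate added (SK15 for GrA, GrKref, GrBref, Ac-KVPL-ACC for GrM, and the PR3 and hNE substrates). Enzyme levels: GrK 488 nM, GrB 18 nM, GrM 74 nM, hNE 3.3 nM, PR3 3.4 nM. Reference substrates at 200 μM. Fluorescence read at 355/460 nm; residual activity relative to an untreated enzyme control.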

[3] = biological target: T3, Granzyme M (Homo sapiens) (UniProt P51124); assay: Inhibition of Granzyme M (unknown origin) expressed in Pichia pastoris using Ac-Lys-Val-Pro-Leu-ACC substrate by spectrofluorometry relative to control; outline: as §1
T3 sequence (whole entry): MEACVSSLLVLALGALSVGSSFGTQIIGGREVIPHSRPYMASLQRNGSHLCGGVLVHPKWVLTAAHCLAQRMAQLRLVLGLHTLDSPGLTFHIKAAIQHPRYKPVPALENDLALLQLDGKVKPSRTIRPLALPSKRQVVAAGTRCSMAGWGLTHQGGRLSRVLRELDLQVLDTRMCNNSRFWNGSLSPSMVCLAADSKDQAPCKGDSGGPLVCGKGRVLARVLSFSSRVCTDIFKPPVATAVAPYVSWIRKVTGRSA

[4] = biological target: Granzyme B (Homo sapiens) (UniProt P10144); assay: Inhibition of Granzyme B (unknown origin) expressed in Pichia pastoris using GrBref substrate by spectrofluorometry relative to control; outline: as §1
[5] = biological target: T4, Neutrophil elastase (Homo sapiens) (UniProt P08246); assay: Inhibition of human neutrophil elastase expressed in Pichia pastoris using Ac-Arg(NO)2-Glu(Bzl)-Oic-Abu-ACC substrate by spectrofluorometry relative to control; outline: as §1
T4 sequence (whole entry): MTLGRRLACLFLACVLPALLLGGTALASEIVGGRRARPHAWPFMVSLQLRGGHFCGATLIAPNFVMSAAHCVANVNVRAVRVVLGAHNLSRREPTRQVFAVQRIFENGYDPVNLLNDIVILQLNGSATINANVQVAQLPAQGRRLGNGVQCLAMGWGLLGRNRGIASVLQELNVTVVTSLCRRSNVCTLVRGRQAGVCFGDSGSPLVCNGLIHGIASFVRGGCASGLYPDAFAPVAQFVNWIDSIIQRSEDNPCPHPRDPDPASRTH

[6] = biological target: T5, Granzyme K (Homo sapiens) (UniProt P49863); assay: Inhibition of Granzyme K (unknown origin) expressed in Pichia pastoris using GrKref substrate by spectrofluorometry relative to control; conditions: concentration not given here; outline: as §1
T5 sequence (whole entry): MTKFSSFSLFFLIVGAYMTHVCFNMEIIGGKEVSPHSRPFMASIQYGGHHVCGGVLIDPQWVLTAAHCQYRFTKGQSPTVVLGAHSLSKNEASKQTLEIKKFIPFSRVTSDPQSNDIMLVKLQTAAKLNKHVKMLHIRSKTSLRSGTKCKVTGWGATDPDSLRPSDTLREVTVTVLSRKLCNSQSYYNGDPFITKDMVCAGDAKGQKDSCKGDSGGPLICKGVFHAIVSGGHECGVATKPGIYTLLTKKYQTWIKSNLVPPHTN

[7] = biological target: T1, Granzyme A (Homo sapiens); assay: Inhibition of Granzyme A (unknown origin) expressed in Pichia pastoris using SK15 substrate by spectrofluorometry relative to control; outline: as §1
[8] = biological target: T1, Granzyme A (Homo sapiens); assay: Binding affinity to Granzyme A active form (unknown origin) expressed in Pichia pastoris at 500 nM in presence of 1 uM methyl 4-[(3S)-3-[[2-[(2S)-2-[(1-diphenoxyphosphoryl-4-guanidinobutyl)carbamoyl]-2,3,3a,4,5,6,7,7a-octahydroindol-1-yl]-2-oxoethyl]carbamoyl]-3,4-dihydro-1H-isoquinolin-2-yl]-4-oxobutanoate by Western blot analysis
Outline: (§2)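 Active GrA or proenzyme diluted to 250 nM final in pH 7.5 assay buffer, with or without 1 h preincubation with 1 μM diphenyl phosphonate inhibitor at 37 °C. Probe added at 500 nM final for another 1 h, then SDS/DTT, SDS-PAGE and transfer. Probe read at 658 nm, anti-GrA rabbit monoclonal with Alexa 488 secondary.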

[9] = biological target: T1, Granzyme A (Homo sapiens); assay: Binding affinity to Granzyme A active form (unknown origin) expressed in Pichia pastoris by Western blot analysis; outline: as §2
[10] = biological target: T1, Granzyme A (Homo sapiens); assay: Binding affinity to Granzyme A (unknown origin) expressed in Pichia pastoris assessed as minimum concentration needed for GrA labeling at enzyme to probe ratio was 1:1 incubated for 5 to 30 mins by SDS-PAGE based in-gel detection method
Outline: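 Recombinant GrA (Pichia pastoris), 250 nM, with probe at 10–500 nM for 30 min at 37 °C in pH 7.5 Tris/NaCl/CaCl2/Tween-20 buffer. SDS/DTT reduction, 4–12% Bis-Tris SDS-PAGE, transfer, and probe fluorescence at 658 nm, used to estimate the lowest labeling concentration.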

[11] = biological target: T1, Granzyme A (Homo sapiens); assay: Binding affinity to Granzyme A in human NK92 cells at 1 uM measured 30 mins to 2 hrs post dose by SDS-PAGE analysis; assay type: cell-based
[12] = biological target: T1, Granzyme A (Homo sapiens); assay: Binding affinity to Granzyme A (unknown origin) expressed in Pichia pastoris assessed as appearance of fluorescent 35 kDa species at enzyme to probe ratio was 1:1 incubated for 5 mins by SDS-PAGE based in-gel detection method
Outline: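 Recombinant GrA (Pichia pastoris) at 250 nM with 250 nM Cy5 probe (1:1) in Tris/NaCl/CaCl2/Tween-20 buffer pH 7.5, 37 °C, for 0–120 min. Reduced in SDS/DTT at 95 °C, run on 4–12% Bis-Tris SDS-PAGE, transferred to nitrocellulose, fluorescence read at 658 nm.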

[13] = biological target: T1, Granzyme A (Homo sapiens); assay: Binding affinity to Granzyme A zymogen form (unknown origin) expressed in Pichia pastoris by Western blot analysis; outline: as §2
[14] = biological target: T1, Granzyme A (Homo sapiens); assay: Binding affinity to Granzyme A in human NK92 cells at 1 uM treated 1 hr after GrA covalent inhibitor methyl 4-[(3S)-3-[[2-[(2S)-2-[(1-diphenoxyphosphoryl-4-guanidinobutyl)carbamoyl]-2,3,3a,4,5,6,7,7a-octahydroindol-1-yl]-2-oxoethyl]carbamoyl]-3,4-dihydro-1H-isoquinolin-2-yl]-4-oxobutanoate dosing and measured 30 mins to 2 hrs post dose by SDS-PAGE analysis; assay type: cell-based
[15] = biological target: T1, Granzyme A (Homo sapiens); assay: Binding affinity to Granzyme A zymogen form (unknown origin) expressed in Pichia pastoris at 500 nM in presence of 1 uM compound 3 by Western blot analysis; outline: as §2
[16] = biological target: T1, Granzyme A (Homo sapiens); assay: Binding affinity to Granzyme A in human NK92 cells at 250 nM to 2 uM incubated for 1 hr by SDS-PAGE based in-gel detection assay; assay type: cell-based
[17] = biological target: T1, Granzyme A (Homo sapiens); assay: Substrate activity at Granzyme A (unknown origin) expressed in Pichia pastoris incubated for 30 mins by fluorescence based assay
[18] = biological target: Granzyme B (Homo sapiens) (UniProt P10144); assay: Substrate activity at Granzyme B (unknown origin) expressed in Pichia pastoris assessed as compound hydrolysis at 200 uM incubated for 30 mins by fluorescence based assay relative to control

Chain of Granzyme B (Homo sapiens) (P10144 whole entry): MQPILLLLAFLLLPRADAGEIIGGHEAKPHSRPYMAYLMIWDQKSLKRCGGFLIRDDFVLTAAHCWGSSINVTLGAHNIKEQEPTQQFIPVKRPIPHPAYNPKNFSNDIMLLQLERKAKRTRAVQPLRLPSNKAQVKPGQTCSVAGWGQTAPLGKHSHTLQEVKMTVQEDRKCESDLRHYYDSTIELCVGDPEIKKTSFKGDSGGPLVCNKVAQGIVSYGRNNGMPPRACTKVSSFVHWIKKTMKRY

Compound: COC(=O)CCC(=O)N1Cc2ccccc2C[C@H]1C(=O)NCC(=O)N1C2CCCCC2C[C@H]1C(=O)NC(CCCNC(=N)N)P(=O)(Oc1ccccc1)Oc1ccccc1 (stereo partly drawn)
- Ratio [1]: 171000 s⁻¹ M⁻¹
- inhibition ([2]; concentration not given here): < 20%
- inhibition ([3]; concentration not given here): < 20%
- inhibition ([4]; concentration not given here): < 20%
- inhibition ([5]; concentration not given here): < 20%
- inhibition [6]: < 20%
- inhibition ([7]; concentration not given here): < 20%

Compound: CN1\C(=C/C=C/C=C/C2N(CCCCCC(=O)NCCCCCC(=O)N3Cc4ccccc4C[C@H]3C(=O)NCC(=O)N3C4CCCCC4C[C@H]3C(=O)NC(CCCNC(=N)N)P(=O)(Oc3ccccc3)Oc3ccccc3)c3ccccc3C2(C)C)C(C)(C)c2ccccc21 (stereo partly drawn)
- Activity [8]: inactive
- Activity [9]: Active
- Ratio [1]: 3520 s⁻¹ M⁻¹
- MEC [10]: 50 nM
- Activity [11]: Active
- Activity [12]: Active
- inhibition [2]: inactive
- inhibition [3]: inactive
- inhibition [4]: inactive
- Activity [13]: inactive
- Activity [14]: inactive
- inhibition [5]: inactive
- inhibition [6]: 3%
- Activity [15]: inactive
- Activity [16]: Active
- inhibition [7]: inactive

Compound: CC(=O)N1Cc2ccccc2C[C@H]1C(=O)N[C@@H](CCc1nc2ccccc2s1)C(=O)N1C2CCCCC2C[C@H]1C(=O)N[C@@H](Cc1ccc(NC(=N)N)cc1)C(=O)Nc1ccc2c(CC(N)=O)cc(=O)oc2c1 (stereo partly drawn)
- Activity [17]: Active

Compound: CC(=O)N[C@@H](CC[S+](C)[O-])C(=O)NCC(=O)N[C@@H](Cc1ccc(OCc2c(Cl)cccc2Cl)cc1)C(=O)N[C@@H](CCCNC(=N)N)C(=O)Nc1ccc2c(CC(N)=O)cc(=O)oc2c1 (stereo partly drawn) (Ac-[Met(O)]GY(X1)R-{ACC})
- Activity [17]: Active

More lines, now with the values ahead:

- Activity [17]: Active
Compound: CC(=O)N[C@@H](CC[S+](C)[O-])C(=O)NCC(=O)N1CC(OCc2ccccc2)C[C@H]1C(=O)N[C@@H](CCCNC(=N)N)C(=O)Nc1ccc2c(CC(N)=O)cc(=O)oc2c1 (stereo partly drawn)

- Activity [18]: Active
Compound: CC(=O)N[C@@H](CC[S+](C)[O-])C(=O)NCC(=O)N1CC(OCc2ccccc2)C[C@H]1C(=O)Nc1cccc(C(=O)Nc2ccc3c(CC(N)=O)cc(=O)oc3c2)c1 (stereo partly drawn)

- Activity [17]: Active
Compound: CC(=O)N[C@@H](CC[S+](C)[O-])C(=O)NCC(=O)N1CC(OCc2ccccc2)C[C@H]1C(=O)N[C@@H](Cc1ccc(NC(=N)N)cc1)C(=O)Nc1ccc2c(CC(N)=O)cc(=O)oc2c1 (stereo partly drawn)
